From ChEMBL document CHEMBL1649135, “Use of a surface plasmon resonance method to investigate antibiotic and plasma protein interactions” (Antimicrob Agents Chemother, 2009)
pKd: −log10 of the molar value. In brackets after ≈: the same amount, converted by molar mass.

Legend:
Staphylococcus aureus [1] = experiment: Antimicrobial activity against Staphylococcus aureus CIP 76.25 by microdilution method in presence of 4% human serum albumin; format: functional
In short: (§1)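 Broth microdilution MICs against S. aureus CIP 76.25 by CLSI (formerly NCCLS) standard methods, run in duplicate. Each test medium was supplemented with one serum component: 50% human serum, 4% HSA, 0.1% AGP or 1.6% human gamma globulins. These levels were chosen to match normal physiological concentrations. MIC was read as in standard testing.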

[2] = Protein binding in serum; format: ADME, cell-free; conditions: read-out: PB (converted)
Albumin [3] = biological target: T1, Albumin (Homo sapiens, UniProt P02768); experiment: Binding affinity to human serum albumin assessed as fraction of binding sites occupied by compound at 180 ug/ml by SPR; format: ADME; conditions: isolated protein
T1 sequence (P02768 whole entry): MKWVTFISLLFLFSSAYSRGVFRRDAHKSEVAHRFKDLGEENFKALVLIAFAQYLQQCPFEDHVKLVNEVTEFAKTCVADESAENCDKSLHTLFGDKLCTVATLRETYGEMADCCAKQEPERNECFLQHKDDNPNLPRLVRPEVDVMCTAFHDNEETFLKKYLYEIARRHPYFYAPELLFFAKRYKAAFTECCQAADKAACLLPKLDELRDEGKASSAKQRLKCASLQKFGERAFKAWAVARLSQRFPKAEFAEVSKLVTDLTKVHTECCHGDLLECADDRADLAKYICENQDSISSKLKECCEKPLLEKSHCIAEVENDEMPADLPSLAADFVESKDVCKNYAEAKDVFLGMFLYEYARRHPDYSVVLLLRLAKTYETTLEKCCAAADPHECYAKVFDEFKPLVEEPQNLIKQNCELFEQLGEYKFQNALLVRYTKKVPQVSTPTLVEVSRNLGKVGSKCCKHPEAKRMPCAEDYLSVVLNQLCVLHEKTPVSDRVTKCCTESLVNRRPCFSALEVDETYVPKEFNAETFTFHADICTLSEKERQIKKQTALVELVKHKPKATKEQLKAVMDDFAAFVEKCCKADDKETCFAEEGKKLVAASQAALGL
In short: (§2)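 HSA amine-coupled on CM5 chip at 25°C, with a reference flow cell lacking protein. Compound in PBS with 5% DMSO, injected at 400 to 0.1 µM in twofold dilutions, 50 µl/min, 30 s association and 30 s dissociation. Reference-subtracted responses read 10 s into injection and DMSO-corrected. Fraction of sites occupied plotted against drug concentration from dose-response curves.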

Albumin [4] = biological target: T1, Albumin; experiment: Binding affinity to human serum albumin assessed as fraction of binding sites occupied by compound at 22 to 44 ug/ml by SPR; format: ADME; conditions: isolated protein; in short: as §2
Staphylococcus aureus [5] = experiment: Antimicrobial activity against Staphylococcus aureus CIP 76.25 by microdilution method; format: functional
In short: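 S. aureus CIP 76.25 MICs determined in duplicate by CLSI standard broth microdilution.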

Staphylococcus aureus [6] = experiment: Antimicrobial activity against Staphylococcus aureus CIP 76.25 by microdilution method in presence of 0.1% alpha-1-acid glycoprotein; format: functional; in short: as §1
Staphylococcus aureus [7] = experiment: Antimicrobial activity against Staphylococcus aureus CIP 76.25 by microdilution method in presence of 50% human serum; format: functional; in short: as §1
Albumin [8] = biological target: T1, Albumin; experiment: Binding affinity to first site on human serum albumin by SPR; format: ADME
In short: (§3)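 SPR on a BIACORE 3000 at 25°C. HSA was amine-coupled to a CM5 chip at 40 µg/ml in 10 mM acetate, pH 5.2. Drug was injected from 400 µM to 0.1 µM in twofold dilutions in PBS with 5% DMSO at 50 µl/min, with 30 s association and 30 s dissociation. Responses were reference-subtracted, read 10 s into the injection and DMSO-corrected. Dose-response curves gave KD or fraction of sites occupied.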

Staphylococcus aureus [9] = experiment: Antimicrobial activity against Staphylococcus aureus CIP 76.25 by microdilution method in presence of 1.6% gamma globulin; format: functional; in short: as §1
[10] = Binding affinity to human alpha-1-acid glycoprotein assessed as compound binding sites level by SPR; format: ADME
In short: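 Ranking by SPR at 25°C. AGP was PDEA-modified and thiol-coupled to a CM5 chip; a reference surface carried no protein. Drugs at 250 µM in PBS with 5% DMSO were injected in randomized duplicates for 30 s at 50 µl/min. Responses were DMSO-calibration-corrected and normalized to a 10,000-RU immobilization level. Experiments were run in triplicate, mean ± SE.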

Albumin [11] = biological target: T1, Albumin; experiment: Binding affinity to human serum albumin assessed as fraction of binding sites occupied by compound at 146 to 220 ug/ml by SPR; format: ADME; conditions: isolated protein; in short: as §3
Albumin [12] = biological target: T1, Albumin; experiment: Binding affinity to human serum albumin assessed as fraction of binding sites occupied by compound at 20 ug/ml by SPR; format: ADME; conditions: isolated protein; in short: as §2
Albumin [13] = biological target: T1, Albumin; experiment: Binding affinity to human serum albumin assessed as fraction of binding sites occupied by compound at 215 to 430 ug/ml by SPR; format: ADME; conditions: isolated protein; in short: as §2
Albumin [14] = biological target: T1, Albumin; experiment: Binding affinity to human serum albumin assessed as fraction of binding sites occupied by compound at 160 ug/ml by SPR; format: ADME; conditions: isolated protein; in short: as §2
Albumin [15] = biological target: T1, Albumin; experiment: Binding affinity to human serum albumin assessed as fraction of binding sites occupied by compound at 130 to 180 ug/ml by SPR; format: ADME; conditions: isolated protein; in short: as §3
Albumin [16] = biological target: T1, Albumin; experiment: Binding affinity to human serum albumin assessed as fraction of binding sites occupied by compound at 60 ug/ml by SPR; format: ADME; conditions: isolated protein; in short: as §3
Albumin [17] = biological target: T1, Albumin; experiment: Binding affinity to human serum albumin assessed as fraction of binding sites occupied by compound at 7 to 15 ug/ml by SPR; format: ADME; conditions: isolated protein; in short: as §3
Albumin [18] = biological target: T1, Albumin; experiment: Binding affinity to human serum albumin assessed as fraction of binding sites occupied by compound at 120 ug/ml by SPR; format: ADME; conditions: isolated protein; in short: as §3
Albumin [19] = biological target: T1, Albumin; experiment: Binding affinity to human serum albumin assessed as fraction of binding sites occupied by compound at 80 to 120 ug/ml by SPR; format: ADME; conditions: isolated protein; in short: as §3
Albumin [20] = biological target: T1, Albumin; experiment: Binding affinity to human serum albumin assessed as fraction of binding sites occupied by compound at 245 ug/ml by SPR; format: ADME; conditions: isolated protein; in short: as §3
Albumin [21] = biological target: T1, Albumin; experiment: Binding affinity to human serum albumin assessed as fraction of binding sites occupied by compound at >325 ug/ml by SPR; format: ADME; conditions: isolated protein; in short: as §3

Row | SMILES | MIC (Staphylococcus aureus [1]) [µg/mL] | fraction unbound [2] | MIC (Staphylococcus aureus [5]) [µg/mL] | MIC (Staphylococcus aureus [6]) [µg/mL] | MIC (Staphylococcus aureus [7]) [µg/mL] | pKd (Albumin [8]) | MIC (Staphylococcus aureus [9]) [µg/mL] | Ratio [10] | other results
1 | CO/N=C(\C(=O)N[C@@H]1C(=O)N2C(C(=O)O)=C(COC(C)=O)CS[C@H]12)c1csc(N)n1 [CEFOTAXIME] | 1 | 0.97 | 0.781 (≈ 1.71 µM) | 1 | 4 | 4.92 | 2 | < 1 | Ratio (Albumin [3]): 1; Ratio (Albumin [4]): 0.5
2 | CC[C@H]1OC(=O)[C@H](C)[C@@H](O[C@H]2C[C@@](C)(OC)[C@@H](O)[C@H](C)O2)[C@H](C)[C@@H](O[C@@H]2O[C@H](C)C[C@H](N(C)C)[C@H]2O)[C@](C)(O)C[C@@H](C)C(=O)[C@H](C)[C@@H](O)[C@]1(C)O [ERYTHROMYCIN] | 2 | 0.81 | 0.195 (≈ 0.266 µM) | 2 | 2 | 4.92 | 2 | < 1 | Ratio (Albumin [11]): 0.5
3 | CC(=O)O[C@H]1C[C@@]2(C)[C@@H](C[C@@H](O)[C@H]3[C@@]4(C)CC[C@@H](O)[C@@H](C)[C@@H]4CC[C@@]32C)/C1=C(\CCC=C(C)C)C(=O)O [FUSIDIC ACID] | 256 | 0.03 | 0.049 (≈ 0.0948 µM) | 2 | 1020 | 4.92 | 2 | < 1 | Ratio (Albumin [12]): 0.5; Ratio (Albumin [13]): 1.5; Ratio (Albumin [14]): 1
4 | CCC[C@@H]1C[C@@H](C(=O)N[C@@H]([C@H]2O[C@H](SC)[C@H](O)[C@@H](O)[C@H]2O)[C@@H](C)O)N(C)C1 [LINCOMYCIN] | 2 | 0.25 | 0.391 (≈ 0.962 µM) | 2 | 2 | 4.92 | 1 | < 1 | Ratio (Albumin [15]): 0.5
5 | CN(C)c1ccc(O)c2c1C[C@H]1C[C@H]3[C@H](N(C)C)C(O)=C(C(N)=O)C(=O)[C@@]3(O)C(O)=C1C2=O [MINOCYCLINE] | 4 | 0.46 | 0.195 (≈ 0.426 µM) | 1 | 4 | 4.92 | 1 | < 1 | –
6 | CO[C@@H]1[C@@H](OC(N)=O)[C@@H](O)[C@H](Oc2ccc3c(O)c(NC(=O)c4ccc(O)c(CC=C(C)C)c4)c(=O)oc3c2C)OC1(C)C [NOVOBIOCIN] | 256 | – | 0.049 (≈ 0.08 µM) | 2 | 1020 | 4.92 | 2 | < 1 | Ratio (Albumin [16]): 1; Ratio (Albumin [17]): 0.5; Ratio (Albumin [18]): 1.5
7 | CC1COc2c(N3CCN(C)CC3)c(F)cc3c(=O)c(C(=O)O)cn1c23 (configuration not stated) [OFLOXACIN] | 1 | – | 0.195 (≈ 0.54 µM) | 1 | 2 | 4.92 | 2 | – | –
8 | CO[C@H]1/C=C/O[C@@]2(C)Oc3c(C)c(O)c4c(O)c(c(/C=N/N5CCN(C)CC5)c(O)c4c3C2=O)NC(=O)/C(C)=C\C=C\[C@H](C)[C@H](O)[C@@H](C)[C@@H](O)[C@@H](C)[C@H](OC(C)=O)[C@@H]1C [RIFAMPIN] | 4 | 0.36 | 0.049 (≈ 0.0595 µM) | 1 | 4 | 4.92 | 2 | < 1 | Ratio (Albumin [19]): 1; Ratio (Albumin [20]): 0.5; Ratio (Albumin [21]): 1.5
9 | CN[C@H](CC(C)C)C(=O)N[C@H]1C(=O)N[C@@H](CC(N)=O)C(=O)N[C@H]2C(=O)N[C@H]3C(=O)N[C@H](C(=O)N[C@H](C(=O)O)c4cc(O)cc(O)c4-c4cc3ccc4O)[C@H](O)c3ccc(c(Cl)c3)Oc3cc2cc(c3O[C@@H]2O[C@H](CO)[C@@H](O)[C@H](O)[C@H]2O[C@H]2C[C@](C)(N)[C@H](O)[C@H](C)O2)Oc2ccc(cc2Cl)[C@H]1O [VANCOMYCIN] | – | 0.9 | 0.781 (≈ 0.539 µM) | – | – | 4.92 | – | – | –
